These results are taken from ChEMBL document CHEMBL2390922, “Synthesis and biological evaluation of sulforaphane derivatives as potential antitumor agents” (Eur J Med Chem, 2013).

As usually defined, the IC50 is the concentration that gives 50% inhibition.

Calls of active or inactive are those of the source. No cut-off for these calls is given here.

The target of test [1] is T1, Nuclear factor erythroid 2-related factor 2 (Homo sapiens) (UniProt Q16236).
T1 sequence (whole entry): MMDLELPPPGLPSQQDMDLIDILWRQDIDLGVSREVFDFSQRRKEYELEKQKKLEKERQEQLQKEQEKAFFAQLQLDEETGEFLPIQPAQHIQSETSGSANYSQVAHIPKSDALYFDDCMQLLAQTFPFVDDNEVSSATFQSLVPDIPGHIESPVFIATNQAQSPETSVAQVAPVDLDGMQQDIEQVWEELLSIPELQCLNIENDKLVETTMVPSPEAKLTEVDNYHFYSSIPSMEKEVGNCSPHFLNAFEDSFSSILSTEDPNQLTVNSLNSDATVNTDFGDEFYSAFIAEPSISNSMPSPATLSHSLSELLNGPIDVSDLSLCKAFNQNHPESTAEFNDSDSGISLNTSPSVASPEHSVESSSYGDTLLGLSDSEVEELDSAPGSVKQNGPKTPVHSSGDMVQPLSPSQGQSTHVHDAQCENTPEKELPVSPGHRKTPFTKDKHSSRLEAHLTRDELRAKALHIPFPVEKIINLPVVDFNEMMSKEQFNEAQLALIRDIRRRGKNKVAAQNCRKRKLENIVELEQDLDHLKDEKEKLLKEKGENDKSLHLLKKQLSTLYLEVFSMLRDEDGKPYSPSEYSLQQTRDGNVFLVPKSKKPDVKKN
Put plainly: Activation of NRF2 in human HepG2 cells after 6 hrs by spectrophotometric analysis. In kind it is cell-based. The gist of the method: (§1)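 HepG2 cells treated 2, 4 and 8 h at 20 µM, or 6 h at 5, 10 and 20 µM. Nuclear extracts were prepared by hypotonic lysis and detergent, then 14,000 g spin at 4 °C. Nrf2 DNA-binding was measured by TransAM ELISA: nuclear extract incubated 1 h at room temperature in wells, anti-Nrf2 (1:1000) 1 h, HRP secondary (1:1000), developing solution 2-15 min, stop solution.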

For test [2], the target named is T1, Nuclear factor erythroid 2-related factor 2 (Homo sapiens). Briefly: Activation of NRF2 in human HepG2 cells at 20 uM by spectrophotometric analysis. In kind it is cell-based. The conditions noted are these: TDE = time-dependent effect. The gist of the method:
as §1

The subject of test [3] is HepG2. Put plainly: Induction of apoptosis in human HepG2 cells assessed as late apoptotic cells at 20 uM after 48 hrs by Annexin-V-FITC/propidium iodide staining-based flow cytometric analysis (reference value: 0.29%). In kind it is functional. In general terms: Flow cytometry measures light scatter and fluorescence of single cells or particles in a stream.
Test [4] relates to HepG2. Put plainly: Induction of apoptosis in human HepG2 cells assessed as late apoptotic cells at 10 uM after 48 hrs by Annexin-V-FITC/propidium iodide staining-based flow cytometric analysis (reference value: 0.29%). In kind it is functional.
The subject of test [5] is HepG2. Put plainly: Induction of apoptosis in human HepG2 cells assessed as late apoptotic cells at 5 uM after 48 hrs by Annexin-V-FITC/propidium iodide staining-based flow cytometric analysis (reference value: 0.29%). In kind it is functional.
The subject of test [6] is HepG2. Briefly: Induction of apoptosis in human HepG2 cells assessed as early apoptotic cells at 20 uM after 48 hrs by Annexin-V-FITC/propidium iodide staining-based flow cytometric analysis (reference value: 0.14%). In kind it is functional.
For test [7], the system named is HepG2. Briefly: Induction of apoptosis in human HepG2 cells assessed as early apoptotic cells at 10 uM after 48 hrs by Annexin-V-FITC/propidium iodide staining-based flow cytometric analysis (reference value: 0.14%). In kind it is functional.
Test [8] has as its system HepG2. Briefly: Induction of apoptosis in human HepG2 cells assessed as early apoptotic cells at 5 uM after 48 hrs by Annexin-V-FITC/propidium iodide staining-based flow cytometric analysis (reference value: 0.14%). In kind it is functional.
Test [9] has as its system HepG2. Put plainly: Cell cycle arrest in human HepG2 cells assessed as accumulation at S phase at 20 uM after 48 hrs by DAPI staining-based flow cytometric analysis relative to control. In kind it is functional. The gist of the method: (§2)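 HepG2 cells cultured at 37 °C, 5% CO2, exposed 48 h to 5, 10 or 20 µM. Cells harvested, washed twice in PBS, and DNA content of 10,000 events read by flow cytometry. Phase proportions compared with vehicle control; significance at p<0.05 and p<0.01.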

Test [10] has as its system HepG2. Briefly: Cell cycle arrest in human HepG2 cells assessed as accumulation at G2/M phase at 5 to 20 uM after 48 hrs by DAPI staining-based flow cytometric analysis. In kind it is functional. The gist of the method: as §2
The test system of test [11] is HepG2. Briefly: Cell cycle arrest in human HepG2 cells assessed as decrease in accumulation at G0/G1 phase after 48 hrs by DAPI staining-based flow cytometric analysis. In kind it is functional. The gist of the method: (§3)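 HepG2 cells were exposed for 48 h to 5, 10 or 20 of each agent, alongside a vehicle control. About […] cells were harvested and washed twice in PBS. DNA content was read by flow cytometry on 10,000 events, giving the percentage of cells in each phase relative to control.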

Test [12] has as its system HepG2. Briefly: Cell cycle arrest in human HepG2 cells assessed as accumulation at S phase after 48 hrs by DAPI staining-based flow cytometric analysis. In kind it is functional. The gist of the method: as §3
In a further test the test system is Vero. Put plainly: Cytotoxicity against African green monkey Vero cells after 72 hrs by MTT assay. The following applies: Chlorocebus sabaeus. In kind it is cell-based.
Test [13] is described as follows: Cytotoxicity against human SH-SY5Y cells after 72 hrs by MTT assay. In kind it is functional, cell-based. The gist of the method: (§4)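 Cells were grown in RPMI-1640 or DMEM with 10% NBS or FBS and 100 U/mL penicillin, at 37 °C under 5% CO₂. After 72 h with a range of compound concentrations, MTT was added for a further 4 h at 37 °C. Formazan was dissolved in DMSO and absorbance read at 570 and 630 nm. Assays ran in triplicate across three independent experiments, and IC₅₀ was calculated for 50% loss of viability.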

In the next test the test system is HCT-116. Put plainly: Cytotoxicity against human HCT116 cells after 72 hrs by MTT assay. In kind it is functional, cell-based. The conditions noted are these: HCT-116, 72 h. The gist of the method:
as §4
(Formazan colour is commonly taken as a measure of viable cells.)

In another test the test system is A549. Put plainly: Cytotoxicity against human A549 cells after 72 hrs by MTT assay. The following applies: A549, 72 h. In kind it is functional, cell-based. The gist of the method: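 After 72 h with a range of compound concentrations, MTT was added for a further 4 h at 37 °C. Formazan was dissolved in DMSO and absorbance read at 570 and 630 nm. Assays ran in triplicate across three independent experiments, and IC₅₀ was calculated for 50% loss of viability.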

Another test concerns MCF7. Briefly: Cytotoxicity against human MCF7 cells after 72 hrs by MTT assay. In kind it is functional, cell-based. The conditions noted are these: MCF7, 72 h. The gist of the method:
as §4

Test [14] concerns HepG2. Briefly: Cytotoxicity against human HepG2 cells after 72 hrs by MTT assay. In kind it is functional, cell-based. The following applies: HepG2, 72 h. The gist of the method:
as §4

As for `[O-][S+](CCCCN=C=S)Cc1ccccc1` (stereo unspecified), the Activity result in [1] is “Dose-dependent effect”; in test [2], “tde”; with HepG2 [3] it was 25.33%; with HepG2 [4], 10.91%; with HepG2 [5] it was 1.78%; with HepG2 [6], 0.24%. Further, the Activity in the test with HepG2 [7] was 0.72%; with HepG2 [8] it was 0.39%; in the test on HepG2 [9], 9.11%; in the test with HepG2 [11], “Dose-dependent effect”; in the test with HepG2 [12], “Dose-dependent effect”. In addition, the result in the test on HepG2 [10] was Active. The half-maximal inhibitory concentration (IC50) in the test on Vero is 4.85 µM; in test [13], 5.21 µM; with HCT-116, 3.66 µM; in the test with A549, 7.41 µM; in the test on MCF7, 3.3 µM; in the test with HepG2 [14], 2.85 µM.
Regarding `C[S+]([O-])CCCCN=C=S` (stereo unspecified) [SULFORAPHANE], the Activity result is “Dose-dependent effect” in test [1]; “tde” in test [2]; 4.19% with HepG2 [3]; 1.22% in the test with HepG2 [4]; 0.73% with HepG2 [5]; 0.9% with HepG2 [6]. In addition, the Activity is 0.44% with HepG2 [7]; 0.15% with HepG2 [8]; 5.9% in the test on HepG2 [9]; “Dose-dependent effect” in the test with HepG2 [11]; “Dose-dependent effect” in the test with HepG2 [12]. Besides, the result in the test on HepG2 [10] was Active. Besides, the IC50 is 13.7 µM in the test with Vero; 13.3 µM in test [13]; 11.6 µM with HCT-116; 22 µM in the test with A549; 17.7 µM with MCF7; 14.1 µM in the test with HepG2 [14].
